Bioassay records from PubChem.
Sampled rows, rich in hits. Any-hit rate of the full collection: about 2%.
ATG4B inhibitor – ATG4B protease inhibitors, primary screen, biochemical, fluorescence, uHTS; Cysteine protease ATG4B (Homo sapiens), Q9Y4P1; ATG4B cleavage of LC3-PLA2, NBD-HPC fluorescence, 1 h; inhibition, % at 8.33 µM; actives 0.51% (n = 340,000)
SENP1 FRET inh – human SENP1 catalytic domain inhibitors, primary screen, biochemical, FRET, uHTS | Sentrin-specific protease 1 (Homo sapiens), Q9P0U3 | recombinant SENP1 catalytic domain, CyPet-SUMO1-YPet FRET cleavage | inhibition, % at 10 µM | actives 0.21% (n = 360,000);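 active = inhibition at least 30% at 10 µM, raw YFP signal under a set limit, fluorescence ratio 0.5 to 1.5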
Target sequence (Q9P0U3 419-644 limits assumed): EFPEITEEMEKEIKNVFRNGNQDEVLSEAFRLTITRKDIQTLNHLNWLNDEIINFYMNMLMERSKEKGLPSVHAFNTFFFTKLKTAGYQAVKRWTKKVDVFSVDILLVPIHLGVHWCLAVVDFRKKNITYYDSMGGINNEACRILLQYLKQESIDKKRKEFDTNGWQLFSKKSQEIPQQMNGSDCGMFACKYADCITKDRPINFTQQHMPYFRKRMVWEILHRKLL
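Assay system: hSENP1 catalytic domain, recombinant. Amount: SENP1 enzyme, 20 pM final. Schedule: 50 min reaction, RT, dark. Technique: FRET, CFP and YFP emission. Control set: no-enzyme wells low, DMSO-plus-enzyme wells high control.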
Rpn11 block – Rpn11 (PSMD14) deubiquitinase inhibitors, primary screen, biochemical, fluorescence polarization, uHTS. actives 0.59% (n = 360,000). inhibition, % at 20 µM. 26S proteasome non-ATPase regulatory subunit 14 (Homo sapiens), O00487. AID 588493, 2011. human 26S proteasome, Ub4-pepOG fluorescence polarization; 20S core pre-blocked with epoxomicin;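 active = inhibition at 20 µM, scaled to each plate's controls, above about 33%, limit read from the data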
HNF4A DNA FP – change in binding of human HNF4A to DNA, primary screen, biochemical, fluorescence polarization, FITC-DNA; 1 h; activity change, % at 10 µM; Hepatocyte nuclear factor 4-alpha (Homo sapiens), P41235; actives 0.3% (n = 360,000); AID 1224865, 2016; in the data active = activity change above about 30%, passing the limit was not always enough
TPT1 inh – Candida albicans TPT1 enzyme inhibitors, primary screen, biochemical, fluorescence polarization; AID 1962, 2009; actives 0.81% (n = 300,000); recombinant caTPT1, FP RNA substrate dephosphorylation; inhibition, % at 5 µM; tRNA 2'-phosphotransferase TPT1 (Candida albicans SC5314);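 active = inhibition above the mean of all tested compounds plus 3 SD, set per screening campaign, cut at about 24% in these data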
CSN deneddyl inh – inhibitors of CSN-mediated cullin deneddylation, primary screen, biochemical, fluorescence polarization, uHTS; inhibition, % at 12.5 µM; Purified CSN, SCF-Nedd8-OG deneddylation; COP9 signalosome complex subunit 5 (Homo sapiens), Q92905; actives 0.38% (n = 360,000); AID 651999, 2013;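 active = pattern-corrected inhibition above about 35%, with an unprinted fluorescence ratio check between 0.5 and 1.5, limit read from the data, passing the limit was not always enough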
Target sequence (Q92905 whole entry, looked up, one chain of several): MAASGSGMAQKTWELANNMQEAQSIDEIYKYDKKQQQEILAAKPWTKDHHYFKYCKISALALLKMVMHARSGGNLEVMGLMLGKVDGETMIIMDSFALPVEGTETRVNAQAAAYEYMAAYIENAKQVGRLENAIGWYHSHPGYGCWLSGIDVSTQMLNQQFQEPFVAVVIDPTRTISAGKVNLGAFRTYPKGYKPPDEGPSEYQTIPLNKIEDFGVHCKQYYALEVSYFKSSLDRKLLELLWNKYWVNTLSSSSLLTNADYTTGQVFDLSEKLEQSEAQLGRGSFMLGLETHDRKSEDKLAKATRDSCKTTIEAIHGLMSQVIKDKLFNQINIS
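Test system: purified human Csn5 enzyme expressed in HEK293T cells. Amount: 0.24 nM enzyme. Reagent: SCFSkp2-Nedd8OG substrate at 10 nM final. Schedule: 90 min incubation of compound, enzyme and substrate at room temperature. Detection: fluorescence polarization. Read-out: % inhibition of substrate cleavage by Csn5.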
Rpn11 inh conf – Rpn11 (PSMD14) deubiquitinase inhibitors, confirmation, biochemical, fluorescence polarization, single concentration. shares compounds with Rpn11 block. purified human 26S proteasome, Ub4-pepOG fluorescence polarization; proteasome pretreated with epoxomicin. inhibition, % at 20 µM. actives 29% (n = 1,900). AID 602318, 2012
MMP-2 counter – MMP-2 enzyme inhibition, confirmation, counter-screen for RPN11 inhibitor project, biochemical, fluorescence, single concentration. shares compounds with Rpn11 block. recombinant MMP-2, FRET peptide cleavage fluorescence. inhibition, % at 20 µM. actives 4% (n = 1,900). AID 602330, 2012;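 note: human MMP-2 activated beforehand with APMA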
Thrombin inh – bovine thrombin protease inhibition, confirmation, counter-screen for Rpn11 inhibitor project, biochemical, fluorescence polarization, single concentration. shares compounds with Rpn11 block. bovine thrombin cleavage of Ub4-pepOG. inhibition, % at 20 µM. actives 13% (n = 1,900). AID 602333, 2012;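 active = mean inhibition at least 40% at 20 µM, or signal 3 deviations below plate average, so some actives read negative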
Numbers stand for hits; i = inactive; nt = no result shown; + = active, no number. Cut-off read from the data, not from the text of the source, unless noted: active = inhibition above about 40%; inactive = the rest.

SMILES	ATG4B inhibitor	SENP1 FRET inh	Rpn11 block	HNF4A DNA FP	TPT1 inh	CSN deneddyl inh	Rpn11 inh conf	MMP-2 counter	Thrombin inh
O=NN(CC(=O)NN=CC=Cc1ccccc1)CC(=O)NN=CC=Cc1ccccc1	nt	i	72	i	nt	i	i	i	i
C=CCn1c(/N=C/c2ccc(OC)cc2)nc2ccccc21	i	i	i	i	i	i	nt	nt	nt
CC1CCCN(S(=O)(=O)c2ccc(Br)s2)C1 (stereo not given)	i	i	46	i	i	i	i	i	i
O=Cc1cn(CCC(=O)O)nc1-c1cccc(Br)c1	i	i	i	i	i	i	nt	nt	nt
COc1cc2oc3ccccc3c2cc1N(CC(=O)N(C)C)S(=O)(=O)c1ccccc1	i	i	116	i	i	i	i	i	i
CN(C)C(=O)CCc1ccc2c3c([nH]c2c1)[C@]1(C)[C@@H](C(=O)N2CCOCC2)C[C@H](CC(=O)NCc2cccc(C(F)(F)F)c2)C(=O)N1CC3	i	i	i	i	nt	i	nt	nt	nt
Oc1c(CN2CCOCC2)cc(CN2CCOCC2)cc1CN1CCOCC1	i	i	44	i	nt	i	i	i	i
Cn1c(=O)c(-c2ccccc2[N+](=O)[O-])c(Cl)c2ccccc21	i	i	i	i	i	i	nt	nt	nt
CC(C)(C(=O)N1CCC1(C)C(=O)NS(=O)(=O)c1ccccc1Cl)c1ccccc1 (stereo not given)	nt	i	i	i	nt	i	nt	nt	nt
COc1ccc(NCC(=O)Nc2ccc(Br)cc2F)c(OC)c1	i	i	39.7	i	i	i	i	i	i
C/C(NCCc1ccccc1)=C1/CCOC1=O	nt	i	i	i	nt	i	nt	nt	nt
CC(=O)c1cccc(NC(=O)CCc2nc3sc4c(c3c(=O)[nH]2)CCCC4)c1	i	i	44	i	i	i	55	i	41
Cc1ccc(S(=O)(=O)/N=C2/NC(=O)/C(=C/c3ccc(Br)o3)S2)cc1	i	i	61	i	i	i	i	i	i
CCc1nc2c(OCc3cc(Cl)cc(Cl)c3)cccn2c1N(C)C(=O)Nc1ccccc1OC	nt	i	i	i	nt	i	nt	nt	nt
Cc1ccc2nc(N3C(=O)C(O)=C(C(=O)c4ccco4)C3c3ccc(O)cc3)sc2c1 (stereo not given)	nt	i	i	i	i	i	nt	nt	nt
c1cc(C2CCCCC2)ccc1Oc1nc(N2CCOCC2)nc(N2CCOCC2)n1	i	i	130.9	i	i	i	i	i	i
CCc1nc(N(CC)CC)c2oc3ccccc3c2n1	i	i	i	i	i	i	nt	nt	nt
NC(=O)COc1ccc(/C=N\NC(=O)c2ccc(-c3ccccc3)cc2)cc1	i	i	125	i	i	i	i	i	i
C#CCOc1ccc(C2C(C#N)=C(N)Oc3cc(O)ccc32)cc1 (stereo not given)	i	i	52.5	i	i	i	i	i	i
Cc1nc(CC(=O)Nc2nccs2)cs1	i	i	i	i	i	i	nt	nt	nt
COc1cc(/C=C2/C(=N)N3C(=NC2=O)SN=C3S(=O)(=O)C(C)C)ccc1OC(=O)c1ccco1	i	i	47	i	i	i	i	i	i
O=[N+]([O-])c1ccc(NN=Cc2cccc3ccccc23)cc1	i	i	51	i	nt	i	i	i	i
CC(C)C(C)NC(=O)COC(=O)C1CCN(S(=O)(=O)c2ccc3c(c2)OCCO3)CC1 (stereo not given)	i	i	i	i	i	i	nt	nt	nt
COc1cc(/C=N/OCC(=O)Nc2cc(C)cc(C)c2)ccc1OCc1ccc(Cl)cc1	i	i	42.1	i	i	i	i	i	i
Cn1c(=O)c2cc(S(=O)(=O)NC(C(=O)Nc3cccc(F)c3)c3ccccc3)ccc2n(C)c1=O (stereo not given)	i	i	47	i	i	i	72	i	i
SMILES	ATG4B inhibitor	SENP1 FRET inh	Rpn11 block	HNF4A DNA FP	TPT1 inh	CSN deneddyl inh	Rpn11 inh conf	MMP-2 counter	Thrombin inh
CCc1nc2c(OCc3ccc(OC(F)F)cc3)cccn2c1N(C)C(=O)c1cccs1	nt	i	i	i	nt	i	nt	nt	nt
Cc1ccc(C(C)C)c(OCc2nn(CC(=O)c3ccc(Cl)cc3)c3[n+]2CCCCC3)c1	i	i	39	i	i	i	i	i	i
Cc1cc(Br)ccc1OCC(=O)NNC(=O)c1ccc(NC(=O)C2CC2)cc1	i	i	55.2	i	i	i	i	i	i
COc1ccc(OCCNC(=O)c2ccc(C)cc2)cc1	i	i	40	i	i	i	i	i	i
CCOCCCNC(=O)/C(C#N)=C/c1ccc([N+](=O)[O-])o1	i	i	37	i	i	i	i	i	i
COC(=O)c1cc(Br)c(=O)n(CCc2ccc(F)cc2)c1	i	i	93	i	i	i	i	i	i
COC(=O)C1=C(C(=O)OC)C2C=CC1C1C(OC(C)=O)C(OC(C)=O)C21 (stereo not given)	nt	i	i	i	nt	i	nt	nt	nt
COc1ccc(NC(=O)CN(C)C(=O)CNC(=O)c2cccs2)cc1	i	i	i	i	i	i	nt	nt	nt
Cc1cc(C)c(NC(=O)Cn2nnc(C(=O)NCCc3ccccc3)c2N)c(C)c1	i	i	i	i	i	i	nt	nt	nt
COc1ccc(Cl)cc1NC(=O)CCCNC(=O)c1ccc(Cl)cc1	i	i	137	i	i	i	i	i	i
CCOC(=O)C1CCN(C(=O)CCc2nc3sc4c(c3c(=O)[nH]2)CCCC4)CC1	i	i	41	i	i	i	67	i	46
COc1cc2oc3ccccc3c2cc1N(CC(=O)N(C)C)S(=O)(=O)c1ccc(C)cc1	i	i	i	i	i	i	nt	nt	nt
NC1=NC2OC(CO)C(O)C2O1 (stereo not given)	nt	i	i	i	nt	i	nt	nt	nt
CN1CCN(C(c2ccc(Cl)cc2)c2cc(Cl)c3cccnc3c2O)CC1 (stereo not given)	i	i	46	i	i	i	44	i	i
